Assay results published in ChEMBL document CHEMBL1129750, “Bicyclic N-hydroxyurea inhibitors of 5-lipoxygenase: pharmacodynamic, pharmacokinetic, and in vitro metabolic studies characterizing N-hydroxy-N-(2,3-dihydro-6-(phenylmethoxy)-3-benzofuranyl)urea” (J Med Chem, 1996).
pIC50: −log10 of the molar value. Blank lines part the entries; values can stand above or below the molecule they belong to. Activity calls are given as the source filed them. The calls are words filed in the database; no cut-off is given here.

Key:
Mus musculus [1] = species on record: Mus musculus; assay: Compound was tested to inhibit Leukotriene formation in A-23187-stimulated mouse whole blood using […] ex vivo; type: functional
[2] = target: T1, Polyunsaturated fatty acid 5-lipoxygenase (Rattus norvegicus, UniProt P12527); assay: Inhibitory activity against rat 5-lipoxygenase by using continuous oxygen consumption assay.
T1 sequence (P12527 whole entry): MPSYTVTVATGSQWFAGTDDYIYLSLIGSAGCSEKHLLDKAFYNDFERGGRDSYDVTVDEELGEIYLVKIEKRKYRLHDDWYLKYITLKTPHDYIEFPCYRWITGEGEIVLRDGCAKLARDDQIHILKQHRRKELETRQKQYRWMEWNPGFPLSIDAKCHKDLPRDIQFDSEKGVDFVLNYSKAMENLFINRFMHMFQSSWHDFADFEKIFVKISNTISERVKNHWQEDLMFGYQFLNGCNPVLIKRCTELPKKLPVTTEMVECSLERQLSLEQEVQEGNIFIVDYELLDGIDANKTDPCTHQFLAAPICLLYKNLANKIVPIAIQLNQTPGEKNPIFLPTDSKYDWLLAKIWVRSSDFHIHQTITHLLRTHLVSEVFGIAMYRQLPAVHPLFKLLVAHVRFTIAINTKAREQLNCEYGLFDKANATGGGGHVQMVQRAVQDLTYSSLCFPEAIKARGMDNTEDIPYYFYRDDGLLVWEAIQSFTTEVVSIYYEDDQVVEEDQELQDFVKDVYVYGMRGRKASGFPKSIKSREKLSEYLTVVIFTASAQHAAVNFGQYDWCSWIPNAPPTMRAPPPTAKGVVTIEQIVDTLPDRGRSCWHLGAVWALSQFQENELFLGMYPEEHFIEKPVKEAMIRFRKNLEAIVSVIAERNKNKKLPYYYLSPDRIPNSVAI
Procedure, shortened: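 Semipurified cytosolic 5-LO from rat basophilic leukemia (RBL-1) cells; continuous oxygen-electrode assay of oxygen consumption; IC50.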

Mus musculus [3] = species on record: Mus musculus; assay: Inhibition of Leukotriene formation in mouse adoptive peritoneal anaphylaxis assay ex vivo; type: functional; conditions: Mus musculus
[4] = target: T2, Polyunsaturated fatty acid 5-lipoxygenase (Mus musculus) (UniProt P48999); assay: Inhibition of leukotriene formation in A-23187-stimulated mouse whole blood using […] ex vivo, activity expressed as percent of control.; type: functional, tissue-based; set-up: scale not given: the % may be the effect or the level left
T2 sequence (whole entry): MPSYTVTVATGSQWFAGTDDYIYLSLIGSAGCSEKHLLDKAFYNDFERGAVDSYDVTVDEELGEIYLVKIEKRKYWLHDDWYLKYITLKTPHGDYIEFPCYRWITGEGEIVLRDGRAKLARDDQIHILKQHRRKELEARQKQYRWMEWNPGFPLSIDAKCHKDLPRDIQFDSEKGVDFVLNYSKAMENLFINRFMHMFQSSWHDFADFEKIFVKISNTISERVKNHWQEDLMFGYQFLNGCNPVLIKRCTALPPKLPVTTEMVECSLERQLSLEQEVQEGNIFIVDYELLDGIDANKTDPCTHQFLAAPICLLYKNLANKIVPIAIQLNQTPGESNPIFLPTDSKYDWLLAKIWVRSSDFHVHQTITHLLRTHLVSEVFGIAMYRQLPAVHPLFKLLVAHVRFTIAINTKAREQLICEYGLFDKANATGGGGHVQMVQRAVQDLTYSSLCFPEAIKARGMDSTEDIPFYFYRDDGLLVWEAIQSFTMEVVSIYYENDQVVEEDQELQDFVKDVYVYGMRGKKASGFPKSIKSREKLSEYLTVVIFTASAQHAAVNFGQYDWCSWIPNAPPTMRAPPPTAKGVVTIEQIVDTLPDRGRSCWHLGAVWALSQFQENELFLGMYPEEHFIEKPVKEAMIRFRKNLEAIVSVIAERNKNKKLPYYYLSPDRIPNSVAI

Mus musculus [5] = assay: Compound was tested to inhibit Leukotriene formation in mouse sensitized with 1BD8 cells after 7 hr of compound administration, activity expressed as percent of control; type: functional; set-up: concentration or dose not given beside the values
Homo sapiens [6] = species on record: Homo sapiens; assay: Glucuronidation rates in human liver microsomes; type: functional
Procedure, shortened: (§1)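 Liver microsomes (fresh male CD-1 mouse >10 weeks, or frozen human donor) at 0.25–1.0 mg/mL protein. Incubated with 2.5 mM substrate, 15 mM [14C]UDP-glucuronic acid, 10 mM MgCl2 and 2% BSA in 100 mM sodium phosphate pH 7.4, at 37 °C for 1–4 h. Stopped with 20% acetonitrile; glucuronide quantified by HPLC. Mean of duplicates.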

Mus musculus [7] = species on record: Mus musculus; assay: Glucuronidation rates in mouse liver microsomes; type: functional; procedure, shortened: as §1
Mus musculus [8] = species on record: Mus musculus; assay: Compound was tested to inhibit Leukotriene formation in A-23187-stimulated mouse whole blood using […] ex vivo, activity expressed as percent of control; NS=No Stastistical Significance; type: functional, organism-based
Mus musculus [9] = species on record: Mus musculus; assay: Percentage inhibition of LTB4 formation after 6 hr in mouse; type: functional
Mus musculus [10] = assay: Maximum inhibition of LTB4 formation at dose 15 mg/kg in mouse; type: functional
Mus musculus [11] = assay: Percentage inhibition of LTB4 after 6 hr at dose 2 mg/kg in mouse; type: functional
Mus musculus [12] = assay: Maximum inhibition of LTB4 at dose 2 mg/kg in mouse; type: functional
Mus musculus [13] = assay: Maximum inhibition of LTB4 at dose 6 mg/kg in mouse; type: functional
Mus musculus [14] = assay: Percentage inhibition of LTB4 after 6 hr at dose 6 mg/kg in mouse; type: functional
Homo sapiens [15] = species on record: Homo sapiens; assay: Compound was tested to inhibit Leukotriene formation in A-23187-stimulated human whole blood using LTB4 specific RIA in vitro; type: functional
Procedure, shortened: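 Human whole blood stimulated with A23187; LTB4 measured by specific radioimmunoassay. IC50 with 95% confidence limits from linear regression.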

Mus musculus [16] = assay: Maximum inhibition of LTB4 at dose 10 mg/kg in mouse; type: functional
Mus musculus [17] = assay: Percentage inhibition of LTB4 after 6 hr at dose 10 mg/kg in mouse; type: functional
[18] = Mus musculus, Blood, read-out: ED50

SMILES: NC(=O)N(O)C1COc2cc(OCc3ccccc3)ccc21 (single isomer, unassigned; (-))
Rate of formation (nM (mg of protein)-1) (Homo sapiens [6]): 60.3
Rate of formation (nM (mg of protein)-1) (Mus musculus [7]): 5.9

SMILES: NC(=O)N(O)C1CCn2c1cc1ccccc12 (stereo unspecified)
pIC50 [2]: 5.00
Activity [4]: -74%

SMILES: NC(=O)N(O)C1CCCc2c(OCc3ccccc3)cccc21 (stereo unspecified)
pIC50 [2]: 6.04
Activity [4]: -44%

SMILES: Cc1c2n(c3ccc(C(C)C)cc13)CCC2N(O)C(N)=O (stereo unspecified)
pIC50 [2]: 5.77
Activity (Mus musculus [8]): inactive

SMILES: CC(c1cc2ccccc2s1)N(O)C(N)=O (stereo unspecified) [ZILEUTON]
ED50 (Mus musculus [1]; [18]): 1 mg/kg
ED50 (Mus musculus [3]): 1 mg/kg
inhibition in vivo at 2 mg/kg (Mus musculus [11]): 40%
Activity [4]: -78%
Activity (Mus musculus [5]): -10%
Max inhibition (Mus musculus [12]): 70
Rate of formation (nM (mg of protein)-1) (Homo sapiens [6]): 6.8
Rate of formation (nM (mg of protein)-1) (Mus musculus [7]): 0.7

SMILES: NC(=O)N(O)C1CCCc2ccccc21 (stereo unspecified)
pIC50 [2]: 4.54
Activity [4]: -30%

SMILES: NC(=O)N(O)C1CCn2c1cc1cc(Oc3ccccc3)ccc12 (stereo unspecified)
pIC50 [2]: 6.28
Activity [4]: -58%

SMILES: NC(=O)N(O)C1COc2c1ccc1ccccc21 (stereo unspecified)
pIC50 [2]: 5.38

SMILES: NC(=O)N(O)C1COc2cc(OCc3ccccc3)ccc21 (stereo in doubt; 1a)
Max inhibition (Mus musculus [13]): 91
ED50 (Mus musculus [1]): 3.9 mg/kg
inhibition in vivo at 6 mg/kg (Mus musculus [14]): 87%
ED50 (Mus musculus [3]): 3.9 mg/kg
Activity (Mus musculus [5]): -55%
pIC50 (Homo sapiens [15]): 5.37

SMILES: NC(=O)N(O)C1CCc2cccc(Oc3ccccc3)c21 (stereo unspecified)
pIC50 [2]: 5.25

SMILES: NC(=O)N(O)C1CCCc2c1ccc1ccccc21 (stereo unspecified)
pIC50 [2]: 5.25

Further lines, with some results ahead:

pIC50 [2]: 5.66
Activity [4]: -70%
SMILES: NC(=O)N(O)C1CCCc2cc(OCc3ccc(Cl)cc3)ccc21 (stereo unspecified)
ED50 (Mus musculus [1]; [18]): 4.5 mg/kg
ED50 (Mus musculus [3]): 4.5 mg/kg
Activity (Mus musculus [5]): 0%

pIC50 [2]: 4.32
SMILES: COc1ccc2c(c1)CCCC2N(O)C(N)=O (stereo unspecified)
Activity (Mus musculus [8]): inactive

pIC50 [2]: 6.30
Activity [4]: -81%
SMILES: COc1ccc(COc2ccc3c(c2)CCCC3N(O)C(N)=O)cc1 (stereo unspecified)
ED50 (Mus musculus [1]; [18]): 4.8 mg/kg
ED50 (Mus musculus [3]): 4.8 mg/kg
Activity (Mus musculus [5]): -13%

pIC50 [2]: 5.74
SMILES: NC(=O)N(O)C1CCCc2cc(OCc3ccccc3)ccc21 (stereo in doubt; 3a) [listing 1 of 2 here]
ED50 (Mus musculus [1]; [18]): 9.9 mg/kg
Inhibition (Mus musculus [9]): 67%
Max inhibition (Mus musculus [10]): 61

pIC50 [2]: 6.21
SMILES: NC(=O)N(O)C1CCc2cc(OCc3ccccc3)ccc21 (stereo in doubt; (-)2a)

pIC50 [2]: 6.12
SMILES: NC(=O)N(O)C1CCCc2cc(OCc3ccccc3)ccc21 (single isomer, unassigned; (+))

pIC50 [2]: 6.07
Activity [4]: -88%
SMILES: NC(=O)N(O)C1CCc2cc(Oc3ccccc3)ccc21 (stereo unspecified)
ED50 (Mus musculus [1]; [18]): 6.4 mg/kg
Max inhibition (Mus musculus [16]): 88
inhibition in vivo at 10 mg/kg (Mus musculus [17]): 57%

pIC50 [2]: 5.89
SMILES: NC(=O)N(O)C1CCCc2cc(OCc3ccccc3)ccc21 (single isomer, unassigned; (-))

pIC50 [2]: 5.85
SMILES: COc1ccc(COc2ccc3c(c2)CCC3N(O)C(N)=O)cc1 (stereo unspecified)
Activity (Mus musculus [8]): inactive

Activity [4]: -67%
SMILES: NC(=O)N(O)C1CCCc2cc(OCc3ccccc3)ccc21 (stereo in doubt; 3a) [listing 2 of 2 here]
